# Sampled rows, rich in hits. Any-hit rate of the full collection: about 3.9%.
# TAAR1 ag – agonists of human TAAR1; Q96RJ0; CHO RD-HGA16 TAAR1, Fluo-8 calcium fluorescence; vehicle wells 0%, saturating PEA agonist 100%; activation, % at 3 µM; 360,000 tested, 0.99% active; AID 624467;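 active means activation above the mean activation of all test compounds in the run plus 3 SD, cut at about 38% in these data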
# Target sequence (Q96RJ0 whole entry, looked up): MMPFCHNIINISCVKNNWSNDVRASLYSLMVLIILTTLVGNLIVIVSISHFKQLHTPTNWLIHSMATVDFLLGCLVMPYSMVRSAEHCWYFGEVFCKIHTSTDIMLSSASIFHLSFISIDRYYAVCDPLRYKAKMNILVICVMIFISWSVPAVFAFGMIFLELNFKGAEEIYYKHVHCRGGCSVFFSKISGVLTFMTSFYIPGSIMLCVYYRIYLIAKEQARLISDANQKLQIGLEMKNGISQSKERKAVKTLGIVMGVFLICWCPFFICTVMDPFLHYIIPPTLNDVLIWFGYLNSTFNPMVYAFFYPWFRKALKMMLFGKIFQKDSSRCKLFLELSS
#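 Assay system – CHO-derived RD-HGA16 cells with stable Gα16 and human TAAR1 · Compound dosing – one-point dosing at 3 µM (nominal) · Incubation – 17-24 h seeding, 75 min 37 °C dye, 30 min RT · Measured by – kinetic Fluo-8 calcium fluorescence · Control set – DMSO vehicle as 0%, PEA at EC100 as 100% · Repeats – single well for each compound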
# OX1R antag-1 – human HCRTR1 antagonism | inhibition, % at 5 µM | O43613 | AID 434989 | CHO/OX1R cells, Fluo-8 calcium fluorescence, orexin A | 330,000 tested, 0.43% active;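 active means inhibition above its plate's threshold, mean inhibition of all tested compounds on the plate plus 3 SD, cut at about 37% in these data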;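 further: 0% = orexin A challenge wells and 100% = SB-334867-A antagonist wells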
# OX1R antag-2 – blocks the human orexin 1 receptor | O43613 | OX1R-expressing cells, FRET antagonist read-out | inhibition, % at 6.6 µM | 330,000 tested, 1.8% active | AID 485270; in the data active means inhibition mostly above about 38%, no sharp cut-off; inactive means mostly below about 40%;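 further: 0% = agonist challenge alone and 100% = reference antagonist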
# CHO parental Ca – counter-screen: ATP calcium response change in parental CHO cells. parental CHO-K1, ATP-induced calcium, Fluo-8 fluorescence. inhibition, % at 5.6 µM. 330,000 tested, 0.63% active. AID 463079;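 active means inhibition above that plate's mean sample inhibition plus 3 SD, cut at about 26% in these data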;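 further: 0% = ATP-challenged DMSO wells and 100% = DMSO wells without ATP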
#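 Test system: untransfected parental CHO cell line. Compound: one dose, 5.6 µM nominal. Detection: intracellular calcium via Fluo-8 no-wash fluorescent dye. Measure: % inhibition. Benchmarks: ATP-challenged DMSO wells low, unchallenged DMSO wells high.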
# TAAR1 antag – antagonists of human TAAR1 | 360,000 tested, 1.5% active | Q96RJ0 | inhibition, % at 3 µM | CHO RD-HGA16 TAAR1, Fluo-8 calcium fluorescence, antagonist | AID 624466;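 active means inhibition above a per-plate cutoff, the mean inhibition of test compounds on that plate plus 3 SD, cut at about 49% in these data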;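 further: 0% = DMSO plus EC80 beta-PEA response and 100% = DMSO alone without agonist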
#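 System: CHO RD-HGA16 cells bearing hTAAR1. Reagent: EC80 β-phenethylamine stimulus. Schedule: seeding 17-24 h prior, 75-min 37 °C, 30-min RT dye loading. Signal: Fluo-8 intracellular calcium dye fluorescence, real-time kinetic reads. Read-out: % inhibition from peak post-agonist over basal fluorescence ratio. Benchmarks: vehicle wells and EC80 agonist wells. Replicates: n of 1.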
# TAAR1 ag confirm – confirmation of human TAAR1 agonists; shares compounds with TAAR1 ag; CHO RD-HGA16 TAAR1, Fluo-8 calcium fluorescence; scaled: DMSO 0%, maximal phenethylamine 100%; activation, % at 3 µM; 2,400 tested, 82% active; AID 651783;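 active means activation above a cutoff set at the run's mean compound activation plus 3 SD, cut at about 39% in these data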
# Ga16 nonsel ag – nonselective agonism, TAAR1 counter-screen; shares compounds with TAAR1 ag; CHO-Ga16 parental, Fluo-8 calcium fluorescence; normalized to maximal ATP response, DMSO zero; activation, % at 3 µM; 2,400 tested, 50% active;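 active means activation above the run cutoff, the mean activation over all tested wells plus 3 SD, cut at about 12% in these data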;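 further: 0% = DMSO wells and 100% = maximal ATP response on the peak over basal ratio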
# TAAR1 desensitize – TAAR1 response desensitization, agonist counter-screen. shares compounds with TAAR1 ag. CHO RD-HGA16 hTAAR1, Fluo-8 calcium, beta-PEA response inhibition. inhibition, % at 3 µM. 2,400 tested, 46% active. AID 651951;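 active means inhibition above the run cutoff, the mean inhibition of all test compounds plus 3 SD, cut at about 49% in these data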;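 further: beta-PEA stimulus applied at its EC80; loss of beta-PEA calcium signal after compound pretreatment read as receptor desensitization; 0% = DMSO with beta-PEA at EC80 and 100% = DMSO alone without agonist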
# Ga16 nonsel ant – counter-screen for TAAR1 agonists: nonselective Ga16 antagonists. shares compounds with TAAR1 ag. CHO-Ga16 ATP-induced calcium, Fluo-8 fluorescence. inhibition, % at 3 µM. 2,400 tested, 39% active. AID 651952;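 active means inhibition above the plate's mean compound inhibition plus 3 SD, computed per plate, cut at about 22% in these data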;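 further: 0% = EC80 ATP with DMSO and 100% = DMSO wells without ATP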
# * = called active by the depositor; · = no result shown.
SMILES,TAAR1 ag,OX1R antag-1,OX1R antag-2,CHO parental Ca,TAAR1 antag,TAAR1 ag confirm,Ga16 nonsel ag,TAAR1 desensitize,Ga16 nonsel ant
NC(=O)Cn1cnc2nc3n(c2c1=O)CCC3,1,-2,-3,12,-17,·,·,·,·
CC(C)[C@H](NC(=O)c1ccc(Cl)c(Cl)c1)C(=O)N1CCC[C@H]1C(=O)NCCc1ccccc1Cl,53*,·,·,·,80*,82*,0,98*,2
Oc1ccc(C[C@@H]2CNCCN2CCC23CC4CC(CC(C4)C2)C3)cc1,48*,0,16,9,5,62*,31*,41,42*
CN1/C(=C\C=C2/SC(=S)N(CC(=O)O)C2=O)C(C)(C)c2ccccc21,235*,77*,34,69*,84*,114*,121*,66*,61*
CCCCn1nnnc1C1(C)CCC(=O)N1Cc1ccc(C)cc1 (stereo unspecified),3,·,·,·,-5,·,·,·,·
Nc1ccn([C@@H]2O[C@H](C(=O)N3CCN(CCO)CC3)[C@@H](O)[C@H]2O)c(=O)n1,1,·,·,·,7,·,·,·,·
O=S(=O)(NCc1ccccc1)c1ccc(-c2cnc(C3CC3)o2)cc1,-1,-4,16,-11,2,·,·,·,·
Nc1ncnc2c1ncn2[C@@H]1O[C@H](C(=O)NCC2CCN(Cc3ccccc3)CC2)[C@@H](O)[C@H]1O,0,·,·,·,1,·,·,·,·
NC(Cc1ccc(C(F)(F)F)cc1)c1csc(NC(=O)Nc2ccccc2)n1 (stereo unspecified),50*,·,·,·,37,61*,40*,63*,53*
NNCCc1ccccc1,75*,-13,16,-21,30,94*,2,76*,5
CC(C)Oc1ccc(C(CCNCc2ccc(O)cc2)c2ccccc2)cc1 (stereo unspecified),70*,·,·,·,36,57*,29*,40,35*
CCOc1ccc(NS(=O)(=O)c2ccc(C(=O)NCC(c3ccco3)N(C)C)cc2)cc1 (stereo unspecified),89*,-4,10,5,31,80*,50*,47,39*
O=[N+]([O-])c1ccc(Nc2cccc3c2[nH]c2c(-c4ccccc4)nccc23)c([N+](=O)[O-])c1,0,·,·,·,3,·,·,·,·
O=C1NCCN1CCNc1nc(NCc2ccccc2)nc2ccsc12,89*,·,·,·,100*,95*,66*,106*,93*
N#Cc1cccc(NC(=O)c2cc(C3CCCCN3C(=O)c3cccs3)on2)c1 (stereo unspecified),6,·,·,·,2,·,·,·,·
O=C1C/C(=C/NCc2ccccc2)C(=O)N1,7,-12,7,-9,-8,·,·,·,·
COC(=O)C1=C(C)N(Cc2cccc(C(F)(F)F)c2)C(=NCc2cc(OC)c(OC)c(OC)c2)NC1c1ccccc1 (stereo unspecified),44*,·,·,·,7,13,11,15,21
O=C(NCC(c1ccco1)N1CCc2ccccc2C1)c1ccc(Cl)cc1 (stereo unspecified),74*,-28,32,-18,34,38*,1,4,8
c1ccc2c(c1)CCCC2C1=NCCN1 (stereo unspecified),91*,-3,0,1,92*,93*,0,97*,11
C(=N\Nc1ccc2nncn2n1)/c1ccco1,5,4,15,2,-21,·,·,·,·
C#CC1(O)CCC2C3CCC4=Cc5oncc5CC4(C)C3CCC21C (stereo unspecified),51*,·,·,·,65*,62*,31*,70*,35*
Cc1c(CNCC(C)c2ccccc2)c(C(=O)O)c(C)n1Cc1ccccc1 (stereo unspecified),90*,-11,22,-19,6,78*,2,18,-2

# High-throughput results from PubChem BioAssay.
